Values after ≈ are worked out from the molar mass of the structure shown. Non-standard residues stand in square brackets, D forms with d. Residues, ends and D or L forms follow the SMILES beside them. *: point of attachment. dNva(5-oxo-5-(4-MeOPh)) = COc1ccc(C(=O)CC[C@@H](N)C(=O)O)cc1; dPhe(4-Cl) = N[C@H](Cc1ccc(Cl)cc1)C(=O)O; d2Nal = N[C@H](Cc1ccc2ccccc2c1)C(=O)O; Lys(iPr) = CC(C)NCCCC[C@H](N)C(=O)O; NMeY = CN[C@@H](Cc1ccc(O)cc1)C(=O)O; dBta = N[C@H](Cc1csc2ccccc12)C(=O)O; dCit = NC(=O)NCCC[C@@H](N)C(=O)O; d3Pal = N[C@H](Cc1cccnc1)C(=O)O; Nicotinoyl = O=C(c1cccnc1)*
What was measured:
[1] = Solubility was determined in 5% dextrose, pH 4.5; type: physicochemical
Procedure, shortened: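 Solubility measured in 5% dextrose at pH 4.5, reported in mg/mL; some peptides measured as TFA salts, others as acetate salts.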

Rattus norvegicus [2] = species on record: Rattus norvegicus; test: The negative logarithm of the concentration of the antagonist that requires 2-fold higher concentration of the agonist to release LH from cultured rat pituitary cells; type: functional, cell-based; settings: Pituitary gland cell, read-out: pA2 (converted)
Procedure, shortened: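 Cultured rat pituitary cells stimulated with LHRH agonist in presence of antagonist dissolved in 10 mmol Tris buffer pH 7.4; LH release measured. pA2 taken as negative log of antagonist concentration requiring 2-fold higher agonist concentration for LH release.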

[3] = molecular target: T1, Gonadotropin-releasing hormone receptor (Rattus norvegicus, UniProt P30969); test: The negative logarithm of the concentration of antagonist that inhibits 50% of the binding of 125 I-labeled leuprolide to the rat pituitary LHRH receptor
T1 sequence (P30969 whole entry): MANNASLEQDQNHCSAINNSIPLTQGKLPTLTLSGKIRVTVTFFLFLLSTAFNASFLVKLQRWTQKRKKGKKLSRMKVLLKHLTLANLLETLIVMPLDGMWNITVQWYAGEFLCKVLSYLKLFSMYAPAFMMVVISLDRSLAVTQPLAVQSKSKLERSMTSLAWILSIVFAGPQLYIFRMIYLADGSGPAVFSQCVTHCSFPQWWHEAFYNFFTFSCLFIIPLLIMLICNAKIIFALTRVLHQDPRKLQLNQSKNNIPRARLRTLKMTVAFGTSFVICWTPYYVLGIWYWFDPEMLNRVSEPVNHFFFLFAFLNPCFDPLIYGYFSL
Procedure, shortened: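 Competition binding to rat pituitary LHRH receptor with 125I-labeled leuprolide as radioligand; compounds dissolved in 10 mmol Tris buffer pH 7.4. Concentration inhibiting 50% of tracer binding determined and expressed as its negative logarithm (pKi). TFA salts unless indicated.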

Rattus norvegicus [4] = species on record: Rattus norvegicus; test: Effective dose of the antagonist that gives 50% of the maximal release of histamine from rat peritoneal mast cells; type: functional; settings: read-out: ED50 (the source's name)
Procedure, shortened: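 Mast cells from rat peritoneum; compounds dissolved in 5.6 mM glucose, 0.1% BSA in Dulbecco phosphate-buffered saline pH 7.4. Released histamine quantified by RIA kit; value is dose giving 50% of maximal histamine release, in µg/mL. Tested as TFA salts unless indicated.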

Compound | solubility [1] [µg/mL] | Ki [3] [nM] | EC50 (Rattus norvegicus [4]) [µg/mL] | Kb (Rattus norvegicus [2]) [nM]
CC(=O)N[C@H](Cc1ccc(Cl)cc1)C(=O)N[C@H](Cc1ccc(Cl)cc1)C(=O)N[C@H](Cc1csc2ccccc12)C(=O)N[C@@H](CO)C(=O)N[C@@H](Cc1ccc(O)cc1)C(=O)N[C@H](CCCCN)C(=O)N[C@@H](CC(C)C)C(=O)N[C@@H](CCCN=C(N)N)C(=O)N1CCC[C@H]1C(=O)N[C@H](C)C(N)=O [listing 1 of 2 here] | < 100 | 0.0331 |  | 0.00646
CC(=O)N[C@H](Cc1ccc(Cl)cc1)C(=O)N[C@H](Cc1ccc(Cl)cc1)C(=O)N[C@H](Cc1csc2ccccc12)C(=O)N[C@@H](CO)C(=O)N[C@@H](Cc1ccc(O)cc1)C(=O)N[C@H](CCCCN)C(=O)N[C@@H](CC(C)C)C(=O)N[C@@H](CCCN=C(N)N)C(=O)N1CCC[C@H]1C(=O)N[C@H](C)C(N)=O [listing 2 of 2 here] |  |  | 0.62 (≈ 0.43 µM) | 
CC(=O)N[C@H](Cc1ccc2ccccc2c1)C(=O)N[C@H](Cc1ccc(Cl)cc1)C(=O)N[C@H](Cc1cccnc1)C(=O)N[C@@H](CO)C(=O)N[C@@H](CCCCNC(=O)c1cccnc1)C(=O)N[C@H](CCCCNC(=O)c1cccnc1)C(=O)N[C@@H](CC(C)C)C(=O)N[C@@H](CCCCNC(C)C)C(=O)N1CCC[C@H]1C(=O)N[C@H](C)C(N)=O (Ac-[d2Nal][dPhe(4-Cl)][d3Pal]SK(Nicotinoyl)[dK](Nicotinoyl)L[Lys(iPr)]P[dA]-NH2) [listing 1 of 2 here] | 1100 (≈ 691 µM) | 0.0617 |  | 0.0234
CC(=O)N[C@H](Cc1ccc2ccccc2c1)C(=O)N[C@H](Cc1ccc(Cl)cc1)C(=O)N[C@H](Cc1cccnc1)C(=O)N[C@@H](CO)C(=O)N[C@@H](CCCCNC(=O)c1cccnc1)C(=O)N[C@H](CCCCNC(=O)c1cccnc1)C(=O)N[C@@H](CC(C)C)C(=O)N[C@@H](CCCCNC(C)C)C(=O)N1CCC[C@H]1C(=O)N[C@H](C)C(N)=O (Ac-[d2Nal][dPhe(4-Cl)][d3Pal]SK(Nicotinoyl)[dK](Nicotinoyl)L[Lys(iPr)]P[dA]-NH2) [listing 2 of 2 here] |  |  | 261 (≈ 164 µM) | 
CC(=O)N[C@H](Cc1ccc2ccccc2c1)C(=O)N[C@H](Cc1ccc(Cl)cc1)C(=O)N[C@H](Cc1cccnc1)C(=O)N[C@@H](CO)C(=O)N[C@@H](Cc1ccc(O)cc1)C(=O)N[C@H](CCCNC(N)=O)C(=O)N[C@@H](CC(C)C)C(=O)N[C@@H](CCCN=C(N)N)C(=O)N1CCC[C@H]1C(=O)N[C@H](C)C(N)=O (Ac-[d2Nal][dPhe(4-Cl)][d3Pal]SY[dCit]LRP[dA]-NH2) [listing 1 of 2 here] |  |  |  | 0.0355
CC(=O)N[C@H](Cc1ccc2ccccc2c1)C(=O)N[C@H](Cc1ccc(Cl)cc1)C(=O)N[C@H](Cc1cccnc1)C(=O)N[C@@H](CO)C(=O)N[C@@H](Cc1ccc(O)cc1)C(=O)N[C@H](CCCNC(N)=O)C(=O)N[C@@H](CC(C)C)C(=O)N[C@@H](CCCNC(=N)N)C(=O)N1CCC[C@H]1C(=O)N[C@H](C)C(N)=O (Ac-[d2Nal][dPhe(4-Cl)][d3Pal]SY[dCit]LRP[dA]-NH2) | < 1000 | 0.117 |  | 
CC(=O)N[C@H](Cc1ccc2ccccc2c1)C(=O)N[C@H](Cc1ccc(Cl)cc1)C(=O)N[C@H](Cc1cccnc1)C(=O)N[C@@H](CO)C(=O)N(C)[C@@H](Cc1ccc(O)cc1)C(=O)N[C@H](CCCCNC(=O)c1cccnc1)C(=O)N[C@@H](CC(C)C)C(=O)N[C@@H](CCCCNC(C)C)C(=O)N1CCC[C@H]1C(=O)N[C@H](C)C(N)=O (Ac-[d2Nal][dPhe(4-Cl)][d3Pal]S[NMeY][dK](Nicotinoyl)L[Lys(iPr)]P[dA]-NH2) [listing 1 of 2 here] | > 20000 |  |  | 0.00589
CC(=O)N[C@H](Cc1ccc2ccccc2c1)C(=O)N[C@H](Cc1ccc(Cl)cc1)C(=O)N[C@H](Cc1cccnc1)C(=O)N[C@@H](CO)C(=O)N(C)[C@@H](Cc1ccc(O)cc1)C(=O)N[C@H](CCCCNC(=O)c1cccnc1)C(=O)N[C@@H](CC(C)C)C(=O)N[C@@H](CCCCNC(C)C)C(=O)N1CCC[C@H]1C(=O)N[C@H](C)C(N)=O (Ac-[d2Nal][dPhe(4-Cl)][d3Pal]S[NMeY][dK](Nicotinoyl)L[Lys(iPr)]P[dA]-NH2) [listing 2 of 2 here] |  |  | 10 (≈ 6.51 µM) | 
CC(=O)N[C@H](Cc1ccc(Cl)cc1)C(=O)N[C@H](Cc1ccc(Cl)cc1)C(=O)N[C@H](Cc1csc2ccccc12)C(=O)N[C@@H](CO)C(=O)N(C)[C@@H](Cc1ccc(O)cc1)C(=O)N[C@H](CCCCN)C(=O)N[C@@H](CC(C)C)C(=O)N[C@@H](CCCN=C(N)N)C(=O)N1CCC[C@H]1C(=O)N[C@H](C)C(N)=O (Ac-[dPhe(4-Cl)][dPhe(4-Cl)][dBta]S[NMeY][dK]LRP[dA]-NH2) [listing 1 of 2 here] | > 25000 | 0.0234 |  | 0.00501
CC(=O)N[C@H](Cc1ccc(Cl)cc1)C(=O)N[C@H](Cc1ccc(Cl)cc1)C(=O)N[C@H](Cc1csc2ccccc12)C(=O)N[C@@H](CO)C(=O)N(C)[C@@H](Cc1ccc(O)cc1)C(=O)N[C@H](CCCCN)C(=O)N[C@@H](CC(C)C)C(=O)N[C@@H](CCCN=C(N)N)C(=O)N1CCC[C@H]1C(=O)N[C@H](C)C(N)=O (Ac-[dPhe(4-Cl)][dPhe(4-Cl)][dBta]S[NMeY][dK]LRP[dA]-NH2) [listing 2 of 2 here] |  |  | < 0.5 | 

Continued, in another order:

solubility [1] [µg/mL] | Ki [3] [nM] | EC50 (Rattus norvegicus [4]) [µg/mL] | Compound | Kb (Rattus norvegicus [2]) [nM]
12000 (≈ 8300 µM) | 0.0135 |  | CC(=O)N[C@H](Cc1ccc2ccccc2c1)C(=O)N[C@H](Cc1ccc(Cl)cc1)C(=O)N[C@H](Cc1cccnc1)C(=O)N[C@@H](CO)C(=O)N(C)[C@@H](Cc1ccc(O)cc1)C(=O)N[C@H](CCCNC(N)=O)C(=O)N[C@@H](CC(C)C)C(=O)N[C@@H](CCCN=C(N)N)C(=O)N1CCC[C@H]1C(=O)N[C@H](C)C(N)=O [listing 1 of 2 here] | 0.0158
 |  | 1.65 (≈ 1.14 µM) | CC(=O)N[C@H](Cc1ccc2ccccc2c1)C(=O)N[C@H](Cc1ccc(Cl)cc1)C(=O)N[C@H](Cc1cccnc1)C(=O)N[C@@H](CO)C(=O)N(C)[C@@H](Cc1ccc(O)cc1)C(=O)N[C@H](CCCNC(N)=O)C(=O)N[C@@H](CC(C)C)C(=O)N[C@@H](CCCN=C(N)N)C(=O)N1CCC[C@H]1C(=O)N[C@H](C)C(N)=O [listing 2 of 2 here] | 
 | 0.0525 |  | COc1ccc(C(=O)CC[C@@H](NC(=O)[C@H](CCCN=C(N)N)NC(=O)[C@H](CO)NC(=O)[C@@H](Cc2cccnc2)NC(=O)[C@@H](Cc2ccc(Cl)cc2)NC(=O)[C@@H](Cc2ccc3ccccc3c2)NC(C)=O)C(=O)N[C@@H](CC(C)C)C(=O)N[C@@H](CCCN=C(N)N)C(=O)N2CCC[C@H]2C(=O)N[C@H](C)C(N)=O)cc1 (Ac-[d2Nal][dPhe(4-Cl)][d3Pal]SR[dNva(5-oxo-5-(4-MeOPh))]LRP[dA]-NH2) [listing 1 of 2 here] | 0.00871
 |  | 1.11 (≈ 0.747 µM) | COc1ccc(C(=O)CC[C@@H](NC(=O)[C@H](CCCN=C(N)N)NC(=O)[C@H](CO)NC(=O)[C@@H](Cc2cccnc2)NC(=O)[C@@H](Cc2ccc(Cl)cc2)NC(=O)[C@@H](Cc2ccc3ccccc3c2)NC(C)=O)C(=O)N[C@@H](CC(C)C)C(=O)N[C@@H](CCCN=C(N)N)C(=O)N2CCC[C@H]2C(=O)N[C@H](C)C(N)=O)cc1 (Ac-[d2Nal][dPhe(4-Cl)][d3Pal]SR[dNva(5-oxo-5-(4-MeOPh))]LRP[dA]-NH2) [listing 2 of 2 here] | 
 |  | 1.11 (≈ 0.776 µM) | CC(=O)N[C@H](Cc1ccc2ccccc2c1)C(=O)N[C@H](Cc1ccc(Cl)cc1)C(=O)N[C@H](Cc1cccnc1)C(=O)N[C@@H](CO)C(=O)N[C@@H](Cc1ccc(O)cc1)C(=O)N[C@H](CCCNC(N)=O)C(=O)N[C@@H](CC(C)C)C(=O)N[C@@H](CCCN=C(N)N)C(=O)N1CCC[C@H]1C(=O)N[C@H](C)C(N)=O (Ac-[d2Nal][dPhe(4-Cl)][d3Pal]SY[dCit]LRP[dA]-NH2) [listing 2 of 2 here] | 
